Results on eight compounds are retold here after ChEMBL document CHEMBL1287649, “Synthesis and anti-tubercular and antimicrobial activities of some 2r,4c-diaryl-3-azabicyclo[3.3.1]nonan-9-one N-isonicotinoylhydrazone derivatives” (2010).

Assay [1] has as its system Mycobacterium tuberculosis. The assay is described as follows: Antitubercular activity against isoniazid-resistant Mycobacterium tuberculosis assessed as reduction of relative light unit at 1 ug/ml after 72 hrs by luciferase reporter phage assay relative to control. The class given is functional. Set-up: scale not given: the % may be the effect or the level left. In a few lines:
(§1)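 Luciferase reporter phage assay. Luminescence (RLU) integrated for 10 s on a luminometer, in duplicate per sample and averaged. Percent RLU reduction calculated against untreated control. Run repeated if the control mean RLU was below 1000.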

The subject of assay [2] is Mycobacterium tuberculosis. Nature of the assay: Antitubercular activity against isoniazid-resistant Mycobacterium tuberculosis assessed as reduction of relative light unit at 2 ug/ml after 72 hrs by luciferase reporter phage assay relative to control. Type of assay: functional. Set-up: scale not given: the % may be the effect or the level left. In a few lines: as §1
(A reporter such as luciferase makes a cellular process visible.)

SMILES strings stand for the structures.

With `O=C(N/N=C1\C2CCCC1[C@H](c1ccc(Cl)cc1)N[C@@H]2c1ccc(Cl)cc1)c1ccncc1`, the Activity in assay [1] was 63.61%; in assay [2], 73.28%.

For `O=C(N/N=C1\C2CCCC1[C@H](c1ccccc1)N[C@@H]2c1ccccc1)c1ccncc1`, the Activity in assay [1] was found to be 69.6%; in assay [2], 77.52%.

In the case of `Cc1ccc([C@H]2N[C@@H](c3ccc(C)cc3)C3CCCC2/C3=N\NC(=O)c2ccncc2)cc1`, the Activity in assay [1] came out at 62.3%; in assay [2], 71.07%.

`COc1ccc([C@H]2N[C@@H](c3ccc(OC)cc3)C3CCCC2/C3=N\NC(=O)c2ccncc2)cc1`: the Activity in assay [1] was 67.07%; in assay [2], 74.19%.

As for `O=C(N/N=C1\C2CCCC1[C@H](c1ccc(F)cc1)N[C@@H]2c1ccc(F)cc1)c1ccncc1`, the Activity was 67.63% in assay [1] and 75.08% in assay [2].

As for `COc1cccc([C@H]2N[C@@H](c3cccc(OC)c3)C3CCCC2/C3=N\NC(=O)c2ccncc2)c1`, the Activity in assay [1] turned out to be 69.18%; in assay [2], 78.33%.

For the compound `O=C(N/N=C1\C2CCCC1[C@H](c1cccc(Cl)c1)N[C@@H]2c1cccc(Cl)c1)c1ccncc1`, the Activity in assay [1] worked out at 65.42%; in assay [2] it was 75.83%.

With `NNC(=O)c1ccncc1` [ISONIAZID], the results for the Activity in assay [1] and in assay [2] were 89.65% and 95.85%, respectively.
